These results are taken from ChEMBL document CHEMBL1687774, “Furanyl-rhodanines are unattractive drug candidates for development as inhibitors of bacterial RNA polymerase” (Antimicrob Agents Chemother, 2010).

≈ marks a conversion by molar mass, not a printed value. Some results are limits rather than exact numbers.

The subject of assay [1] is Bacillus subtilis. The assay can be described thus: Inhibition of Fatty acid biosynthesis in Bacillus subtilis 1S34 assessed as induction in biosensor fabHB promoter-luciferase reporter signal relative to untreated control. The assay is classed as functional. In a few lines:
(§1)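 B. subtilis biosensor strains carry stress-responsive promoter-reporter constructs (parent 1S34). Value is the maximum reporter signal induced, as a ratio to the signal in noninduced control cultures.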
(In a reporter assay the amount or activity of a reporter protein is the signal.)

For assay [2], the system named is Bacillus subtilis. As to the kind of experiment: Antibacterial activity against Bacillus subtilis 1S34 by microdilution method. Format: functional. In a few lines: (§2)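 MICs by broth microdilution in Mueller-Hinton broth following British Society for Antimicrobial Chemotherapy guidelines; where used, polymyxin B nonapeptide (4 μg/ml) was added together with the compound.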
(In general: In broth dilution the organism is exposed to a series of concentrations in liquid medium.)

In assay [3] the test system is Escherichia coli. As to the kind of experiment: Antibacterial activity against Escherichia coli 1411 by microdilution method in presence of 4 ug/ml PMBN. Format: functional. In a few lines: as §2
The test system of assay [4] is Bacillus subtilis. The assay can be described thus: Inhibition of Protein biosynthesis in Bacillus subtilis 1S34 assessed as induction in biosensor yheI promoter-luciferase reporter signal relative to untreated control. The assay is classed as functional. In short, it runs like this:
as §1

Assay [5] concerns Bacillus subtilis. The assay can be described thus: Inhibition of Cell envelope biosynthesis in Bacillus subtilis 1S34 assessed as induction in biosensor ypuA promoter-luciferase reporter signal relative to untreated control. Format: functional. In a few lines: as §1
In assay [6] the test system is Staphylococcus aureus. The assay can be described thus: Induction of membrane potential loss in Staphylococcus aureus SH1000 at 4 times MIC after 10 mins by DIS3 fluorescence assay. Format: functional. In short, it runs like this: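 Membrane potential measured with the fluorescent dye DiSc3(5) after S. aureus SH1000 was exposed to 4× MIC of compound for 10 min; expressed relative to the drug-free control (100%).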

Assay [7] deals with Bacillus subtilis. The assay can be described thus: Inhibition of RNA biosynthesis in Bacillus subtilis 1S34 assessed as induction in biosensor yvgS promoter-luciferase reporter signal relative to untreated control. The assay is classed as functional. In a few lines: as §1
Assay [8] is filed under the species Sus scrofa. As to the kind of experiment: Inhibition of pig Malate dehydrogenase at 100 uM. In short, it runs like this: (§3)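 Bovine chymotrypsin and porcine malate dehydrogenase specificity screens with compound at 100 μM; percent inhibition of enzyme activity.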
Assay [9] relates to Staphylococcus aureus. As to the kind of experiment: Induction of membrane integrity loss in Staphylococcus aureus SH1000 at 4 times MIC after 10 mins by BacLight assay. The assay is classed as functional. In short, it runs like this: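 Membrane integrity measured by BacLight fluorescence after S. aureus SH1000 was exposed to 4× MIC of compound for 10 min; expressed relative to the drug-free control (100%).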

Assay [10] concerns Staphylococcus aureus. The assay can be described thus: Antibacterial activity against Staphylococcus aureus SH1000 by microdilution method. The assay is classed as functional. In a few lines:
as §2

Assay [11] relates to Bacillus subtilis. The assay can be described thus: Inhibition of DNA biosynthesis in Bacillus subtilis 1S34 assessed as induction in biosensor yorB promoter-luciferase reporter signal relative to untreated control. Format: functional. In a few lines: as §1
The subject of assay [12] is Escherichia coli. The assay can be described thus: Antibacterial activity against AcrAB-deficient Escherichia coli SM1411 by microdilution method. The assay is classed as functional. In a few lines:
as §2

The species entered for assay [13] is Bos taurus. As to the kind of experiment: Inhibition of bovine Chymotrypsin at 100 uM. In short, it runs like this:
as §3

Assay [14] concerns Escherichia coli. As to the kind of experiment: Antibacterial activity against Escherichia coli 1411 by microdilution method. The assay is classed as functional. In short, it runs like this: as §2
Assay [15] in a line: Inhibition of Escherichia coli RNA polymerase using Kool NC-45 universal RNA polymerase template. In short, it runs like this:
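In vitro E. coli RNA polymerase assay using the Kool NC-45 universal RNA polymerase template; IC50 determined.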

Assay [16] is filed under the species Bos taurus. As to the kind of experiment: Inhibition of bovine Chymotrypsin at 0.0472 uM.
The species entered for assay [17] is Sus scrofa. The assay can be described thus: Inhibition of pig Malate dehydrogenase at 0.0472 uM.
For assay [18], the system named is Staphylococcus epidermidis. The assay can be described thus: Antibacterial activity against Staphylococcus epidermidis ATCC 11047 by microdilution method. The assay is classed as functional. In a few lines: as §2

In general, MIC refers to the lowest concentration found to suppress growth. Broadly, the inhibition is the change of the read-out against control, counted positive when it falls. A word on the IC50: it is the concentration that inhibits the measured activity by half. Low values mean higher potency, high ones lower potency. With `O=C(O)CCCN1C(=O)/C(=C/c2ccc(-c3cccc(Cl)c3)o2)SC1=S`, the “fold change (FC)” value is recorded as 0.9 in the assay on Bacillus subtilis [1]; 1.2 with Bacillus subtilis [4]; 1 with Bacillus subtilis [5]; 1 in the assay with Bacillus subtilis [7]; 1.1 with Bacillus subtilis [11]. The MIC against Bacillus subtilis [2] is 1 µg/mL (≈ 2.45 µM); with Escherichia coli [3], 16 µg/mL; with Staphylococcus aureus [10] it was 4 µg/mL (≈ 9.81 µM); against Escherichia coli [12] it was above 128 µg/mL; in the assay on Escherichia coli [14], above 128 µg/mL. The Activity in the assay with Staphylococcus aureus [6] turned out to be 43.1%; with Staphylococcus aureus [9] it was 27.3%. The results for the inhibition in the assay listed under Sus scrofa [8] and in the assay listed under Bos taurus [13] were 88.1% and 96.7%, respectively. Also, 16.3 µM corresponded to half-maximal inhibition in assay [15] (IC50).
For `CO[C@H]1/C=C/O[C@@]2(C)Oc3c(C)c(O)c4c(O)c(c(/C=N/N5CCN(C)CC5)c(O)c4c3C2=O)NC(=O)/C(C)=C\C=C\[C@H](C)[C@H](O)[C@@H](C)[C@@H](O)[C@@H](C)[C@H](OC(C)=O)[C@@H]1C` [RIFAMPIN], the values for the inhibition in the assay listed under Bos taurus [16] and in the assay listed under Sus scrofa [17] were 7.8% and 8.3%, respectively. In addition, in assay [15], 0.0115 µM corresponded to half-maximal inhibition (IC50).
`C/C=C/C/C=C(\C)C(O)CC/C(C)=C/C=C(\C)C(=O)c1c(O)cc([C@H](C)CC/C=C/NC(=O)OC)oc1=O` (some centres undefined) [CORALLOPYRONIN A] registered an IC50 in [15] of 0.726 µM.
Turning to `O=C1NC(=S)S/C1=C\c1ccc([N+](=O)[O-])o1`, the “fold change (FC)” value in the assay on Bacillus subtilis [1] is given as 1.4; with Bacillus subtilis [4] it was 1.3; with Bacillus subtilis [5], 1; in the assay on Bacillus subtilis [7], 1.3; in the assay with Bacillus subtilis [11], 8. Also, the MIC in the assay with Bacillus subtilis [2] came out at 1 µg/mL (≈ 3.9 µM); in the assay with Escherichia coli [3] it was 2 µg/mL; in the assay with Staphylococcus aureus [10] it was 4 µg/mL (≈ 15.6 µM); in the assay with Escherichia coli [12], 16 µg/mL (≈ 62.4 µM); in the assay on Escherichia coli [14], 16 µg/mL (≈ 62.4 µM). Moreover, the Activity in the assay with Staphylococcus aureus [6] is given as 104.8%; with Staphylococcus aureus [9] it was 82.8%. Moreover, the inhibition in the assay listed under Sus scrofa [8] turned out to be 99.7%; in the assay listed under Bos taurus [13], 49.4%. This compound showed an IC50 in assay [15] of 32.2 µM.
`C=CCN1C(=O)/C(=C/c2ccc(-c3ccc(C(=O)O)cc3)o2)SC1=S`: the minimal inhibitory concentration (MIC) (against Bacillus subtilis [2]; with Escherichia coli [3]; in assay [18]; with Staphylococcus aureus [10]; in the assay on Escherichia coli [12]; in the assay with Escherichia coli [14]) was above 256 µg/mL each time. The inhibition in the assay filed under Sus scrofa [8] came out at 96.3%; in the assay listed under Bos taurus [13] it was 67.4%. The same compound gave a concentration for half-maximal inhibition (IC50) in assay [15] of 37.3 µM.
`CO[C@H]1/C=C/O[C@@]2(C)Oc3c(C)c(O)c4c(O)c(cc(O)c4c3C2=O)NC(=O)/C(C)=C\C=C\[C@H](C)[C@H](O)[C@@H](C)[C@@H](O)[C@@H](C)[C@H](OC(C)=O)[C@@H]1C` [RIFAMYCIN]: the IC50 in assay [15] stood at 0.0086 µM.
